hDAT+cocaine: human DAT dopamine uptake with cocaine, either direction. Q01959. LLC-PK1 hDAT cells, [14C]-dopamine uptake with cocaine IC80; actives deviate in either direction. B-score at 10 µM. 110,000 compounds, 1.3% hits;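 active = Z score or B-score, a plate-position-corrected score, falls beyond the plate's 99.7% confidence bounds, in either direction; inactive = both scores lie inside the 99.7% bounds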;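 note: scored against the spread of the other compound wells on the same plate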
AP complement: orthogonal test for alternative complement pathway inhibitors. AID 1235. inhibition, % at 5 µM. Human serum alternative complement pathway, LPS-coated ELISA, C3 deposition; tested in compound mixtures. 62,000 compounds, 0.08% hits;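 active = inhibition above 30% in each of the two pooled mixtures holding the compound, so the lower value exceeds 30%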;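 note: 0% = serum in Mg-EGTA without compound and 100% = EDTA serum blank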
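Assay system: human serum alternative complement pathway, C3 deposition on LPS-coated wells; Dosing: 5 µM per compound in ten-compound mixtures; Detection: Anti-C3 ELISA, OD 450 nm; Buffer or medium: Mg2+-EGTA GVB++ buffer containing human serum at 1:15 dilution; Timing: 1 h at 37 °C; Replication: two different pools per compound.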
WNV NS2B-NS3 inh: WNV NS2B-NS3 proteinase inhibition | 65,000 compounds, 0.18% hits | z-score (test concentration not listed) | AID 577 | P06935 | WNV NS2B-NS3 protease, fluorogenic substrate Ex360/Em465; active compounds read low; in the data active = z-score below about -3
Target sequence (P06935 1371-1501 limits assumed): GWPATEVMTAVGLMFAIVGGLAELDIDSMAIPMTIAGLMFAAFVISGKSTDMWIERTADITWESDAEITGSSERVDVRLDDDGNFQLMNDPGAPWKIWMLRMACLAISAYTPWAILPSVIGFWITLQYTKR
Target sequence (P06935 1502-1679 limits assumed): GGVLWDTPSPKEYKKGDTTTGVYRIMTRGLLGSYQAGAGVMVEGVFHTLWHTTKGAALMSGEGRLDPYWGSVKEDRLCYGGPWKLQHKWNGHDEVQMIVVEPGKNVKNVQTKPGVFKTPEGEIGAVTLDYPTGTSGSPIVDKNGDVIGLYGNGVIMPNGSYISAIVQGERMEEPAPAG
D1 mod: D1 dopamine receptor (human) allosteric modulation. 58,000 compounds, 5.9% hits. HEK293 D1, CRE-luciferase, dopamine EC30 potentiation; actives deviate in either direction. AID 641. B-score at 10 µM. P21728;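 active = luminescence count or its row- and column-corrected plate score outside the 99.7% band of the plate's sample wells, on either side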
The depositor's hits bear a star; . = no result given. This is one part of a sample in which hits are shown more often than they occur.

SMILES | hDAT+cocaine | AP complement | WNV NS2B-NS3 inh | D1 mod
Cc1cc(C)c(NC(=O)C2CCN(c3cnccn3)CC2)c(C)c1 | 0.566 | . | . | .
Cn1ccnc1SCC(=O)Nc1cccc(O)c1 | -1.19 | . | . | .
CCC(C)n1c(SC(C)C#N)nc2ccccc2c1=O (stereo unspecified) | -1.24 | 6.9 | 1.12 | -4.79*
Cc1cc2n(n1)C(c1c[nH]c3ccccc13)Nc1ccccc1-2 (stereo unspecified) | 2.62 | -1.0 | -0.63 | 0.871
O=C(CN1C(=O)C2CC=CCC2C1=O)Nc1ccc(S(=O)(=O)NC2=NCCCCC2)cc1 (stereo unspecified) | -8.14* | -10.2 | -1.14 | -0.309
CCN1CCN(c2nc3c(c(=O)[nH]c(=O)n3C)n2CCCSc2ncccn2)CC1 | -0.633 | 3.1 | -3.75* | -0.431
CCOC(=O)C1=C(C)NC(C)=C(C(=O)OCC)C1C(=O)OCC(=O)N1CCc2ccccc2C1 | 1.07 | 0.4 | -0.55 | 1.27
Cc1c(CNC(=O)c2cnn3c2NC(c2ccc(Br)cc2)CC3C(F)(F)F)cnn1C (stereo unspecified) | 3.13* | 13.1 | 0.56 | 0.334
O=[N+]([O-])c1nn(-c2ccc3c(c2)OCCO3)n(O)c1=NCc1ccccc1Cl | 13.6* | . | . | .
O=C(NCc1ccccc1)c1onc(CSc2ccc(F)c(F)c2)c1C(=O)NCc1ccccc1 | 0.822 | . | . | .
CCOC(=O)c1[nH]c2ccc(OC)cc2c1NC(C)=O | -1.21 | . | 1.04 | -0.245
COc1ccc2sc(NC(=O)c3ccco3)nc2c1 | -0.52 | -12.7 | 0.93 | -5.67*
O=C(NC1(C(F)(F)F)NC(=O)N(C2CCCCC2)C1=O)c1cccs1 (stereo unspecified) | -3.31* | 19.4 | 0.04 | 0.0285
COC(=O)C1=C(NC(=O)c2ccc(C)c(C)c2)CCS1 | 0.0718 | 12.5 | -0.55 | .
Cc1ccc(C)c(N2C(=O)CN=C2Nc2ccccc2Cl)c1 | -0.724 | 12.9 | -0.45 | -0.769
COc1ccc(C(=O)OCC(=O)c2ccccc2)cc1S(=O)(=O)N1CCOCC1 | 0.673 | . | . | .
CCNc1nc(NC(C)C)nc(N(C#N)C(C)C(=O)N(C)C)n1 (stereo unspecified) | 0.0233 | 14.6 | -0.01 | .
Cc1cccc(-n2ncc3c(NCCCn4ccnc4)ncnc32)c1 | 1.3 | -2.8 | -0.51 | -4.11*
CN1CCN(c2ccccc2NC(=O)c2ccc(-c3ccccc3)cc2)CC1 | 4.9* | 12.5 | -0.00596 | -3.03
CC1CC(C)CN(C(=O)c2ccccc2Nc2ccc(SC(F)F)cc2)C1 (stereo unspecified) | 0.051 | . | . | .
CCOC(=O)c1cc2sc(C)cc2n1CC(=O)NCCc1ccccc1 | -0.198 | 6.0 | -0.97 | -0.682
CCOC(=O)c1ccc(Nc2ncnc3ccc(C)cc23)cc1 | -0.616 | . | . | .
CCOC(=O)c1ccc(NC(=O)CSc2nc3cccnc3n2C)cc1 | 0.255 | . | . | .
C/C=C/c1ccc(Oc2nnnn2-c2ccc(C(N)=O)cc2)c(OC)c1 | -0.447 | 1.1 | 0.22 | -6.5*
CCC1(C)Cc2c(sc3nc(NC)n(C)c(=O)c23)CO1 (stereo unspecified) | . | 35.3* | -1.47 | 1.71
SMILES | hDAT+cocaine | AP complement | WNV NS2B-NS3 inh | D1 mod
Cc1ccnc(SCCn2c(N3CCN(c4ccccc4)CC3)nc3c2c(=O)[nH]c(=O)n3C)n1 | 0.274 | 20.9 | 1.28 | -4.47*
Cc1ccc2cc(CN(Cc3cccs3)C(=O)c3ccco3)c3nnnn3c2c1C | . | 7.6 | -0.62 | 3.67*
O=C(Nc1nsc(-c2ccccc2)n1)c1cccs1 | 0.0185 | 7.0 | -0.45 | -4.44*
CCC(C)NC(=O)C(NS(=O)(=O)c1ccc2c(c1)c(=O)n(C)c(=O)n2C)c1ccccc1 (stereo unspecified) | 0.19 | 6.8 | -0.83 | -5.57*
COc1ccc(-c2csc(Nc3ncccc3C)n2)cc1OC | 1.62 | . | . | .
CCCCCC(=O)Nc1cccc(C2=NOC3(C2)C[C@H](C(N)=O)N(C(=O)c2ccccc2)C3)c1 (stereo partly specified) | 0.675 | . | . | .
COc1ccc2nc(NC(=O)c3ccoc3C)sc2c1 | 0.166 | 18.8 | -1.01 | -4.27*
Cc1ccccc1-c1nc(S(=O)(=O)c2ccc(Cl)cc2)c(NCCN2CCOCC2)o1 | 1.85* | . | . | .
COc1cccc(NC(=O)COC(=O)c2ccc(S(=O)(=O)NCc3ccco3)cc2)c1 | -0.73 | . | . | .
Cc1ccc(S(=O)(=O)c2cc3c(=O)n4ccccc4nc3n(CC3CCCO3)c2=N)cc1C (stereo unspecified) | . | -0.1 | -0.37 | 10.1*
CCCCC(CC)Cn1c2nc3ccccc3nc2c2c(=N)oc(C)nc21 (stereo unspecified) | . | 4.5 | 0.37 | 1.22
CC(C)(C)C(=O)Cn1c(=N)n(Cc2ccccc2)c2ccccc21 | 1.13 | -2.2 | 0.03 | -3.29*
O=C(c1ccc(Br)o1)N1CCN=C1SCc1cccnc1 | 2.36* | 11.5 | -1.19 | 1.05
COc1ccc2c(c1)CC1c3c(cc4c(c3-2)OCO4)CC[N+]1(C)[O-] (stereo unspecified) | 0.933 | . | . | .
COc1ccc(NC(=O)NCCCN2CCN(c3cc(C)ccc3C)CC2)cc1 | -1.93 | 4.1 | -0.44 | -6.12*
Clc1ccccc1-c1nnc2sc(-c3ccc4c(c3)OCO4)nn12 | 0.566 | 7.4 | -0.66 | 2.48
Cc1nc(-c2ccccc2)sc1C1(C)CC(c2cccc([N+](=O)[O-])c2)=NO1 (stereo unspecified) | 0.0583 | . | . | .
